Test results published in ChEMBL document CHEMBL1152917, “Benzothiophene piperazine and piperidine urea inhibitors of fatty acid amide hydrolase (FAAH)” (2009).
The source made the active and inactive calls. No cut-off for these calls is given here.

Columns and labels:
[1] = target: T1, Fatty-acid amide hydrolase 1 (Homo sapiens) (UniProt O00519); test: Ratio of Kinact to Ki for histidine6-tagged human FAAH
T1 sequence (whole entry): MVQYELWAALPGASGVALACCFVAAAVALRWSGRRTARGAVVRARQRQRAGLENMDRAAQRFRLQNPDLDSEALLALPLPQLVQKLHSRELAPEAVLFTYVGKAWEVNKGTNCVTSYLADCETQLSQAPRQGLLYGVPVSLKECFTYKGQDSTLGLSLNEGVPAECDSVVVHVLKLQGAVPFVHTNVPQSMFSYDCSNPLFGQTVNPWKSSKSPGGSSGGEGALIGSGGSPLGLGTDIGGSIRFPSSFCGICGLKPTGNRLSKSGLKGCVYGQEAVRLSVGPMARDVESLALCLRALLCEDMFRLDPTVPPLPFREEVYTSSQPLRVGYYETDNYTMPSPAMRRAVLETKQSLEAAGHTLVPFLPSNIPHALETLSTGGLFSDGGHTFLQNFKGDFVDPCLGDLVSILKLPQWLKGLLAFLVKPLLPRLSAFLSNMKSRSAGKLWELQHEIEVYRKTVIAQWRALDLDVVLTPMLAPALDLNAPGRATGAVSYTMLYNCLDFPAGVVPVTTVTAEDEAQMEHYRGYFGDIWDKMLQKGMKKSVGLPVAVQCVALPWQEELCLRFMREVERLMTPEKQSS
Procedure, shortened: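 Human FAAH construct: aa 32–579, N-terminal transmembrane-deleted, N-terminal His6 tag, expressed in E. coli and purified to >95% by SDS–PAGE. Potency measured as kinact/Ki in a GDH-coupled FAAH assay in 384-well format. kobs was plotted against [I]; kinact/Ki came from the slope kinact/[Ki(1+[S]/Km)].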

[2] = target: T2, Fatty-acid amide hydrolase 1 (Rattus norvegicus) (UniProt P97612); test: Ratio of Kinact to Ki for histidine6-tagged rat FAAH
T2 sequence (whole entry): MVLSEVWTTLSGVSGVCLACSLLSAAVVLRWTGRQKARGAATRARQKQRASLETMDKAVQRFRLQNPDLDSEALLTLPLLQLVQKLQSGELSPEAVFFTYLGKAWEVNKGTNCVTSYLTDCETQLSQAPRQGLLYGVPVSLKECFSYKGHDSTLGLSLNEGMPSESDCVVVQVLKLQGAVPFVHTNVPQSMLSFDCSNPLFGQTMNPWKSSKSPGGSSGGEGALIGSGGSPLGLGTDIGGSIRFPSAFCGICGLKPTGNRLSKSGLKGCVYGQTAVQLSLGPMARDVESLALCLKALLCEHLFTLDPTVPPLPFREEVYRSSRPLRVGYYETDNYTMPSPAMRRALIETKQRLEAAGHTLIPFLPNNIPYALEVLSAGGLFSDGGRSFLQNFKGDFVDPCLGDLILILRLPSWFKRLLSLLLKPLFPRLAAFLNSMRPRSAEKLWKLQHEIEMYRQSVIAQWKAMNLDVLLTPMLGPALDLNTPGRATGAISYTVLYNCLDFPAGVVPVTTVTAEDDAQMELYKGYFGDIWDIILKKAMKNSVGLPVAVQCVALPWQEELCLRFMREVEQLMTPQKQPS
Procedure, shortened: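 Rat FAAH construct: aa 30–579, N-terminal transmembrane-deleted, N-terminal His6 tag, E. coli-expressed and purified to >95% purity. Activity read by a GDH-coupled enzyme assay in 384-well plates. Second-order kinact/Ki was derived from the linear slope of kobs versus [I], correcting with (1+[S]/Km).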

[3] = target: T3, Fatty-acid amide hydrolase 1 (Mus musculus) (UniProt O08914); test: Inhibition of histidine6-tagged FAAH from mouse liver proteomes at 10 to 100 uM
T3 sequence (whole entry): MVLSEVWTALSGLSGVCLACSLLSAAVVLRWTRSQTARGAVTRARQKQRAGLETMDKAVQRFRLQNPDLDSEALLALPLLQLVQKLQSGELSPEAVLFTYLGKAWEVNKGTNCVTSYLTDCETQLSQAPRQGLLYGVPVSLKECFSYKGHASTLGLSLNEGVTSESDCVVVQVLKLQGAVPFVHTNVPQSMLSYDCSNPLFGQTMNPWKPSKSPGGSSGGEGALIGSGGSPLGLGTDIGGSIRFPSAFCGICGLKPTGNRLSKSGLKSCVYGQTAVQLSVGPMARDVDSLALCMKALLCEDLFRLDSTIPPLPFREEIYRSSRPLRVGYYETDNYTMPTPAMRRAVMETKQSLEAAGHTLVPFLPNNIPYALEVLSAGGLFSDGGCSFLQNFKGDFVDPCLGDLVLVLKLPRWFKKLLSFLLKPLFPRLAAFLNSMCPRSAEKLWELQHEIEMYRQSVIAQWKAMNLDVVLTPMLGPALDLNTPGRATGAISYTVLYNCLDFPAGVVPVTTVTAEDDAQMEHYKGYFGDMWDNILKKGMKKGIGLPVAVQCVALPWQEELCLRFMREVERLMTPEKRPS
Procedure, shortened: (§1)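 Competitive activity-based protein profiling with FP probe labeling of serine hydrolases. Proteomes used: soluble mouse liver, mouse kidney, human liver and human heart, plus human brain membrane. Compounds tested at 100 μM, reference at 10 and 100 μM. Inhibited bands were read by gel; FAAH and off-target labeling were judged by band loss.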

[4] = target: T3, Fatty-acid amide hydrolase 1 (Mus musculus); test: Inhibition of histidine6-tagged FAAH from mouse kidney proteomes at 10 to 100 uM; format: tissue-based; procedure, shortened: as §1
[5] = target: T1, Fatty-acid amide hydrolase 1 (Homo sapiens); test: Inhibition of histidine6-tagged FAAH from human liver proteomes at 10 to 100 uM; procedure, shortened: as §1
[6] = target: T1, Fatty-acid amide hydrolase 1 (Homo sapiens); test: Inhibition of histidine6-tagged FAAH from human heart proteomes at 10 to 100 uM; procedure, shortened: as §1
[7] = target: T1, Fatty-acid amide hydrolase 1 (Homo sapiens); test: Inhibition of histidine6-tagged FAAH from human brain proteomes at 10 to 100 uM; procedure, shortened: as §1

SMILES | Ratio [1] | Ratio [2] | further results
C=C(c1sc2ccccc2c1C)C1CCN(C(=O)Nc2cccnc2)CC1 | 5440 M⁻¹ s⁻¹ | 991 M⁻¹ s⁻¹ | 
Cc1c(C(C)C2CCN(C(=O)Nc3cccnc3)CC2)sc2ccccc12 (racemic) | 114 M⁻¹ s⁻¹ | 48 M⁻¹ s⁻¹ | 
Cc1c(CN2CCN(C(=O)Nc3ccc(C(F)(F)F)nc3)CC2)sc2ccccc12 | 42 M⁻¹ s⁻¹ | < 10 M⁻¹ s⁻¹ | 
Cc1c(CN2CCN(C(=O)Nc3ccc(N)nc3)CC2)sc2ccccc12 | 1920 M⁻¹ s⁻¹ | 762 M⁻¹ s⁻¹ | 
Cc1c(CN2CCN(C(=O)Nc3cccnc3)CC2)sc2ccc(F)cc12 | 3130 M⁻¹ s⁻¹ | 779 M⁻¹ s⁻¹ | 
Cc1c(CN2CCN(C(=O)Nc3ccc(N(C)C)nc3)CC2)sc2ccccc12 | 2400 M⁻¹ s⁻¹ | 1080 M⁻¹ s⁻¹ | 
Cc1c(CN2CCN(C(=O)Nc3ccc(Cl)nc3)CC2)sc2ccccc12 | < 10 M⁻¹ s⁻¹ | 242 M⁻¹ s⁻¹ | 
CNc1ccc(NC(=O)N2CCN(Cc3sc4ccccc4c3C)CC2)cn1 | 1000 M⁻¹ s⁻¹ | 635 M⁻¹ s⁻¹ | 
Cc1c(CN2CCN(C(=O)NC(C)(C)C)CC2)sc2ccccc12 | < 10 M⁻¹ s⁻¹ | < 10 M⁻¹ s⁻¹ | 
CCOc1ccc2c(C)c(CN3CCN(C(=O)Nc4cccnc4)CC3)sc2c1 | 14 M⁻¹ s⁻¹ | < 10 M⁻¹ s⁻¹ | 
Cc1noc(NC(=O)N2CCN(Cc3sc4ccccc4c3C)CC2)c1C | 1560 M⁻¹ s⁻¹ | 1430 M⁻¹ s⁻¹ | 
Cc1c(C(C)C2CCN(C(=O)Nc3cccnc3)CC2)sc2ccccc12 (stereo in doubt; 17-E1) | 34 M⁻¹ s⁻¹ | < 10 M⁻¹ s⁻¹ | 
CCNc1ccc(NC(=O)N2CCN(Cc3sc4ccccc4c3C)CC2)cn1 | 924 M⁻¹ s⁻¹ | 191 M⁻¹ s⁻¹ | 
Cc1c(CN2CCN(C(=O)Nc3cccnn3)CC2)sc2ccccc12 | 924 M⁻¹ s⁻¹ | 191 M⁻¹ s⁻¹ | 
Cc1c(C(=O)C2CCN(C(=O)Nc3cccnc3)CC2)sc2ccccc12 | 3600 M⁻¹ s⁻¹ | 1230 M⁻¹ s⁻¹ | 
Cc1ccc(NC(=O)N2CCN(Cc3sc4ccccc4c3C)CC2)cn1 | 44 M⁻¹ s⁻¹ | 390 M⁻¹ s⁻¹ | inhibition [3]: Active; inhibition [4]: Active; inhibition [5]: Active; inhibition [6]: Active; inhibition [7]: Active
Cc1c(CC2CCN(C(=O)Nc3cccnc3)CC2)sc2cccc(F)c12 | 4150 M⁻¹ s⁻¹ | 1550 M⁻¹ s⁻¹ | 
Cc1ccc(NC(=O)N2CCN(Cc3sc4cccc(F)c4c3C)CC2)cn1 | 1980 M⁻¹ s⁻¹ | 758 M⁻¹ s⁻¹ | 
Cc1ccc(NC(=O)N2CCN(Cc3sc4ccccc4c3Cl)CC2)cn1 | 900 M⁻¹ s⁻¹ | 133 M⁻¹ s⁻¹ | 
Cc1c(C(C)C2CCN(C(=O)Nc3cccnc3)CC2)sc2ccccc12 (stereo in doubt; 17-E2) | 617 M⁻¹ s⁻¹ | 110 M⁻¹ s⁻¹ | 
NC(=O)c1cccc(-c2cccc(OC(=O)NC3CCCCC3)c2)c1 |  |  | inhibition [3]: Active; inhibition [4]: Active; inhibition [5]: Active; inhibition [6]: Active; inhibition [7]: Active
Cc1c(CC2CCN(C(=O)Nc3cccnc3)CC2)sc2ccccc12 | 5130 M⁻¹ s⁻¹ | 2610 M⁻¹ s⁻¹ | 
Cc1ccc2sc(CN3CCN(C(=O)Nc4cccnc4)CC3)c(C)c2c1 | 2640 M⁻¹ s⁻¹ | 557 M⁻¹ s⁻¹ | 
Cc1c(CN2CCN(C(=O)Nc3ccccn3)CC2)sc2ccccc12 | 1000 M⁻¹ s⁻¹ | 635 M⁻¹ s⁻¹ | 
CCN(CC)c1ccc(NC(=O)N2CCN(Cc3sc4ccccc4c3C)CC2)cn1 | 1560 M⁻¹ s⁻¹ | 1430 M⁻¹ s⁻¹ | 
CCc1c(CC2CCN(C(=O)Nc3cccnc3)CC2)sc2ccc(F)cc12 | 2290 M⁻¹ s⁻¹ | 1140 M⁻¹ s⁻¹ | 
CCCCNC(=O)N1CCN(Cc2sc3ccccc3c2C)CC1 | 44 M⁻¹ s⁻¹ | 13 M⁻¹ s⁻¹ | 

SMILES | Ratio [1] | Ratio [2] | further results
Cc1ccc2sc(CN3CCN(C(=O)Nc4ccc(C)nc4)CC3)c(C)c2c1 | 1170 M⁻¹ s⁻¹ | 183 M⁻¹ s⁻¹ | 
Cc1c(CN2CCN(C(=O)Nc3ccc(Oc4cccnc4)nc3)CC2)sc2ccccc12 | < 10 M⁻¹ s⁻¹ | < 10 M⁻¹ s⁻¹ | 
Cc1c(CN2CCN(C(=O)Nc3cccnc3)CC2)sc2ccccc12 | 2400 M⁻¹ s⁻¹ | 1080 M⁻¹ s⁻¹ | 
Cc1ccc2c(Cl)c(CN3CCN(C(=O)Nc4ccc(C)nc4)CC3)sc2c1 | 73 M⁻¹ s⁻¹ | 14 M⁻¹ s⁻¹ | 
Cc1ccc(NC(=O)N2CCN(Cc3sc4ccc(F)cc4c3C)CC2)cn1 | 1870 M⁻¹ s⁻¹ | 260 M⁻¹ s⁻¹ | 
CCc1c(CC2CCN(C(=O)Nc3cccnc3)CC2)sc2ccccc12 | 1670 M⁻¹ s⁻¹ | 1010 M⁻¹ s⁻¹ | 
COc1ccc2sc(CN3CCN(C(=O)Nc4cccnc4)CC3)c(C)c2c1 | 1380 M⁻¹ s⁻¹ | 500 M⁻¹ s⁻¹ | 
CC(=O)Nc1ccc(NC(=O)N2CCN(Cc3sc4ccccc4c3C)CC2)cn1 | < 10 M⁻¹ s⁻¹ | < 10 M⁻¹ s⁻¹ | 
CCc1c(CN2CCN(C(=O)Nc3cccnc3)CC2)sc2ccccc12 | 1400 M⁻¹ s⁻¹ | 774 M⁻¹ s⁻¹ | 
Cc1c(CN2CCN(C(=O)NCCO)CC2)sc2ccccc12 | 42 M⁻¹ s⁻¹ | < 10 M⁻¹ s⁻¹ | 
Cc1cnc(NC(=O)N2CCN(Cc3sc4ccccc4c3C)CC2)s1 | < 10 M⁻¹ s⁻¹ | < 10 M⁻¹ s⁻¹ | 
Cc1c(CN2CCN(C(=O)NCc3ccccc3)CC2)sc2ccccc12 | < 10 M⁻¹ s⁻¹ | < 10 M⁻¹ s⁻¹ | 
O=C(Nc1cccnc1)N1CCN(Cc2cc3ccccc3s2)CC1 | 695 M⁻¹ s⁻¹ | 174 M⁻¹ s⁻¹ | 
Cc1ccc2sc(CC3CCN(C(=O)Nc4cccnc4)CC3)c(C)c2c1 | 3020 M⁻¹ s⁻¹ | 482 M⁻¹ s⁻¹ | 
Cc1c(CN2CCN(C(=O)Nc3cccnc3)CC2)sc2ccc(C(F)(F)F)cc12 | 1390 M⁻¹ s⁻¹ | 219 M⁻¹ s⁻¹ | 
Cc1c(CN2CCN(C(=O)Nc3ccc(Br)nc3)CC2)sc2ccccc12 | 70 M⁻¹ s⁻¹ | 157 M⁻¹ s⁻¹ | 
Cc1c(CN2CCN(C(=O)Nc3ccc(-c4ccccc4)nc3)CC2)sc2ccccc12 | < 10 M⁻¹ s⁻¹ | 1220 M⁻¹ s⁻¹ | 
Cc1c(CN2CCN(C(=O)Nc3cccnc3)CC2)sc2ccc(Cl)cc12 | 2820 M⁻¹ s⁻¹ | 1130 M⁻¹ s⁻¹ | 
CCc1c(CN2CCN(C(=O)Nc3cccnc3)CC2)sc2ccc(F)cc12 | 1810 M⁻¹ s⁻¹ | 617 M⁻¹ s⁻¹ | 
Cc1c(CN2CCN(C(=O)NC(C)C)CC2)sc2ccccc12 | 70 M⁻¹ s⁻¹ | < 10 M⁻¹ s⁻¹ | 
CNC(=O)CNC(=O)N1CCN(Cc2sc3ccccc3c2C)CC1 | < 10 M⁻¹ s⁻¹ | < 10 M⁻¹ s⁻¹ | 
Cc1c(CN2CCN(C(=O)Nc3cccnc3)CC2)sc2cccc(F)c12 | 3320 M⁻¹ s⁻¹ | 1200 M⁻¹ s⁻¹ | 
Cc1c(CN2CCN(C(=O)NC3CCCCC3)CC2)sc2ccccc12 | < 10 M⁻¹ s⁻¹ | < 10 M⁻¹ s⁻¹ | 
Cc1c(CN2CCN(C(=O)Nc3ccccc3)CC2)sc2ccccc12 | 1920 M⁻¹ s⁻¹ | 762 M⁻¹ s⁻¹ | 
COc1ccc2c(C)c(CN3CCN(C(=O)Nc4cccnc4)CC3)sc2c1 | 73 M⁻¹ s⁻¹ | 113 M⁻¹ s⁻¹ | 
Cc1c(C(O)C2CCN(C(=O)Nc3cccnc3)CC2)sc2ccccc12 (racemic) | 200 M⁻¹ s⁻¹ | 79 M⁻¹ s⁻¹ | 
